Reference: ChEMBL document CHEMBL3407461 (J Med Chem, 2014)
Values after ≈ are worked out from the molar mass of the structure shown. Active and inactive are the calls of the source.

What was measured:
Mus musculus [1] = assay: Antinociceptive activity in chronic constriction injury neutropathic pain CD-1 mouse model assessed as maximum protection on ipsilateral hind paw at 3 umol/kg, po after 30 mins to 5 hrs post dose relative to control; assay type: functional; settings: CD-1, po
Mus musculus [2] = assay: Antinociceptive activity in chronic constriction injury neutropathic pain CD-1 mouse model assessed as time for peak protection at 3 umol/kg, po; assay type: functional
Outline: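 Male CD-1 mice (25−30 g), chronic constriction injury of left sciatic nerve (Bennett model) under isoflurane. Dosed by gavage (3 μmol/kg, 0.2 mL) at peak mechano-allodynia on day 7; vehicle 10% DMSO in 0.5% methylcellulose. Paw withdrawal threshold (g) measured on the ipsilateral hind paw from 30 min to 5 h post dose. Expressed as % reversal, mean ± SEM over n animals.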

Mus musculus [3] = assay: Antinociceptive activity in chronic constriction injury neutropathic pain CD-1 mouse model at 3 umol/kg, po after 3 hrs post dose relative to control; assay type: functional
[4] = molecular target: Voltage-gated inwardly rectifying potassium channel KCNH2 (Homo sapiens, UniProt Q12809); assay: Inhibition of human ERG by PDSP screening
Sequence of Voltage-gated inwardly rectifying potassium channel KCNH2 (Q12809 whole entry): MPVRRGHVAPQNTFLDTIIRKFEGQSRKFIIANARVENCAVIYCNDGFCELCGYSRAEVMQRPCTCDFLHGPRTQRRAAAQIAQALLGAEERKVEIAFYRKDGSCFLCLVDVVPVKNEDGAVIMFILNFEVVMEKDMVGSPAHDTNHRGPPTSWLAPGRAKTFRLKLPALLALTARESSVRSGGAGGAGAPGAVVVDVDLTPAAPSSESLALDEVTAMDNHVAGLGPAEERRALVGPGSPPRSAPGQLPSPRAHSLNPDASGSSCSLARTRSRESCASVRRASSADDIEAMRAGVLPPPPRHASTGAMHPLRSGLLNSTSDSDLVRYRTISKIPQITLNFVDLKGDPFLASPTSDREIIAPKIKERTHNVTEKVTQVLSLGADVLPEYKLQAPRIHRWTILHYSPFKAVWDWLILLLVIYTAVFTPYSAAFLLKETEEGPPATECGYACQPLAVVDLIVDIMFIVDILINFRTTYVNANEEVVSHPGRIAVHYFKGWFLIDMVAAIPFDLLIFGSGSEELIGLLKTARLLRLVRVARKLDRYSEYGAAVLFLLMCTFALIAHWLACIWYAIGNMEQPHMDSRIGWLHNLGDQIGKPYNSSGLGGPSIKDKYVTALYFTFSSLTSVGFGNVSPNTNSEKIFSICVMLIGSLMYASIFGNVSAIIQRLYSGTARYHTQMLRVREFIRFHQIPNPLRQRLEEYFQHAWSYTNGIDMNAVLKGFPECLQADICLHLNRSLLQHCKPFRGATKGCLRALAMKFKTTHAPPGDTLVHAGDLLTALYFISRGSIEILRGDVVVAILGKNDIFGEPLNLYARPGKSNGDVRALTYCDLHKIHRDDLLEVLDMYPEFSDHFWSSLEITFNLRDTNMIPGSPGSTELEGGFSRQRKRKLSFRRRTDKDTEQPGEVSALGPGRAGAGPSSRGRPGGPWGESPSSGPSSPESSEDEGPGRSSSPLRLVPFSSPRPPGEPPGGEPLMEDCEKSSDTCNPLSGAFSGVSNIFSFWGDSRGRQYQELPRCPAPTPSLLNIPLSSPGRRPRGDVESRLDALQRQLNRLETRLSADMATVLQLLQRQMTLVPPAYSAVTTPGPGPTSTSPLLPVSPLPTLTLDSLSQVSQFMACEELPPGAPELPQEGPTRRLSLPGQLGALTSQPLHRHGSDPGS

Adenosine receptor A3 = Adenosine receptor A3 (Mus musculus, UniProt Q61618); assay: Displacement of [125I]I-AB-MECA from mouse A3 adenosine receptor expressed in HEK293 cells after 60 mins by liquid scintillation counting; assay type: cell-based
CHO [5] = assay: Selectivity ratio of IC50 for human ERG to IC50 for human recombinant A3 adenosine receptor expressed in CHO cells; assay type: cell-based
CHO [6] = assay: Selectivity ratio of Ki for mouse A3 adenosine receptor expressed in HEK293 cells to Ki for human recombinant A3 adenosine receptor expressed in CHO cells; assay type: cell-based
[7] = molecular target: T1, Adenosine receptor A1 (Mus musculus) (UniProt Q60612); assay: Displacement of [125I]I-AB-MECA from mouse A1 adenosine receptor expressed in HEK293 cells at 10 uM after 60 mins by liquid scintillation counting
T1 sequence (whole entry): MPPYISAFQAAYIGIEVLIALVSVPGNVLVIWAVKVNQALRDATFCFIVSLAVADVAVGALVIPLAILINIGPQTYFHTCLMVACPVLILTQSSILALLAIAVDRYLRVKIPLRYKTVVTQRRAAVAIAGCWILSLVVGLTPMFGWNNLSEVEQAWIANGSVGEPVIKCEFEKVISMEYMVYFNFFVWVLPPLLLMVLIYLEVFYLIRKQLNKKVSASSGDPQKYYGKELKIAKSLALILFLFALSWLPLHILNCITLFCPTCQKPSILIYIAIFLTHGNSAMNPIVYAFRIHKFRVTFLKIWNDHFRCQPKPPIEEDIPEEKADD

hERG (KCNH2) = hERG (KCNH2) (Homo sapiens, UniProt Q12809); assay: Inhibition of human ERG at 10 uM by PDSP screening
[8] = Permeability across apical to basolateral side of human Caco2 cells expressing P-gp; assay type: ADME, cell-based; settings: caco-2
[9] = molecular target: Adenosine receptor A2a (Mus musculus) (UniProt Q60613); assay: Displacement of [3H]CGS21680 from mouse A2A adenosine receptor expressed in HEK293 cells at 10 uM after 60 mins by liquid scintillation counting; assay type: cell-based
Sequence of Adenosine receptor A2a (Mus musculus) (Q60613 whole entry): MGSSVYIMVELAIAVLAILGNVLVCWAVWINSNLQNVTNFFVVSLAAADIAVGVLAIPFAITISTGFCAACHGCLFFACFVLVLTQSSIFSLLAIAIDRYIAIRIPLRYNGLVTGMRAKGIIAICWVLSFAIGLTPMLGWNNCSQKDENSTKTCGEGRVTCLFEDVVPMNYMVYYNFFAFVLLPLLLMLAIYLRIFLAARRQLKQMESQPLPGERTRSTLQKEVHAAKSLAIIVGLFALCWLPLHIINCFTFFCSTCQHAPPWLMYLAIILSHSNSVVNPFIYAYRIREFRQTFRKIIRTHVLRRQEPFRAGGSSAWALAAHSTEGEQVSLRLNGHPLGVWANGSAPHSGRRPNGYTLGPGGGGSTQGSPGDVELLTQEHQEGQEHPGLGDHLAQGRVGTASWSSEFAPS

[10] = molecular target: Adenosine receptor A2a (Homo sapiens) (UniProt P29274); assay: Displacement of [3H]CGS21680 from human recombinant A2A adenosine receptor expressed in HEK293 cells at 10 uM after 60 mins by liquid scintillation counting; assay type: cell-based
Sequence of Adenosine receptor A2a (Homo sapiens) (P29274 whole entry): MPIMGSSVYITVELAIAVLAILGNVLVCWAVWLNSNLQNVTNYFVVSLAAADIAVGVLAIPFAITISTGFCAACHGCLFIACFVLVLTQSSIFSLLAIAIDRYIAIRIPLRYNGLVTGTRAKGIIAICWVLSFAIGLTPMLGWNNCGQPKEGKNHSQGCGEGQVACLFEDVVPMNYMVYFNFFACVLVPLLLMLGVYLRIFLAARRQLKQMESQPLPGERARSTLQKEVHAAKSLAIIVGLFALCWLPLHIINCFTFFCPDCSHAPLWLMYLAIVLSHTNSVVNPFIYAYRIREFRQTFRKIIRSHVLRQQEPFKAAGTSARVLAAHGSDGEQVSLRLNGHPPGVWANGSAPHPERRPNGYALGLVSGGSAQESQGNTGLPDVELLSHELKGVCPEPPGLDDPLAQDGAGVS

[11] = molecular target: T2, Adenosine receptor A1 (Homo sapiens) (UniProt P30542); assay: Displacement of [3H]R-PIA from human recombinant A1 adenosine receptor expressed in CHO cells at 10 uM after 60 mins by liquid scintillation counting; assay type: cell-based
T2 sequence (whole entry): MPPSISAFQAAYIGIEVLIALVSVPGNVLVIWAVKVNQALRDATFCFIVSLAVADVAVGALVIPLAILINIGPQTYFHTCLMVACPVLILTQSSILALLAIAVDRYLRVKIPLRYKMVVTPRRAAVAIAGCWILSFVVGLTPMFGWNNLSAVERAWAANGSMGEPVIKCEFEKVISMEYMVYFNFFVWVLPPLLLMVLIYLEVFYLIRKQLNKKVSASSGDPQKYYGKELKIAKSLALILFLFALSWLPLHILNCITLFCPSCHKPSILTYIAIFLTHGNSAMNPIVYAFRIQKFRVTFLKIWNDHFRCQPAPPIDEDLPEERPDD

[12] = Half life of the compound in simulated intestinal fluid at pH 6.5; assay type: ADME; settings: simulated gi fluid
CYP2C9 = CYP2C9 (Homo sapiens, UniProt P11712); assay: Inhibition of CYP2C9 in human microsomes preincubated at 10 uM for 5 mins before substrate addition measured after 10 mins by LC/MS/MS analysis; assay type: ADME
Sequence of CYP2C9 (P11712 whole entry): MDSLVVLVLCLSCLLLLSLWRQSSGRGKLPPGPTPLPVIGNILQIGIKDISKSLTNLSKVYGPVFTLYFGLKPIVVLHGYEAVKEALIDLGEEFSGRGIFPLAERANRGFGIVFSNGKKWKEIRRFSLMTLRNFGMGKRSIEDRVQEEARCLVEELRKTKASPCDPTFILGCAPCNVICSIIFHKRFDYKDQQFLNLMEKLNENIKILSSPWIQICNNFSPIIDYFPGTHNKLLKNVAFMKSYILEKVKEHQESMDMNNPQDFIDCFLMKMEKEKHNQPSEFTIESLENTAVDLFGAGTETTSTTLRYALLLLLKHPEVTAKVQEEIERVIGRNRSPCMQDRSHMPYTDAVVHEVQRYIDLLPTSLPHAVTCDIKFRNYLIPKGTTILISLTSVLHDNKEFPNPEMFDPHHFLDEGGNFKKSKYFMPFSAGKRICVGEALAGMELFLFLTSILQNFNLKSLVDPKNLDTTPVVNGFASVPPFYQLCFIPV

Cytochrome P450 2D6 = Cytochrome P450 2D6 (Homo sapiens, UniProt P10635); assay: Inhibition of CYP2D6 in human microsomes preincubated for 5 mins before substrate addition measured after 10 mins by LC/MS/MS analysis; assay type: ADME
Sequence of Cytochrome P450 2D6 (P10635 whole entry): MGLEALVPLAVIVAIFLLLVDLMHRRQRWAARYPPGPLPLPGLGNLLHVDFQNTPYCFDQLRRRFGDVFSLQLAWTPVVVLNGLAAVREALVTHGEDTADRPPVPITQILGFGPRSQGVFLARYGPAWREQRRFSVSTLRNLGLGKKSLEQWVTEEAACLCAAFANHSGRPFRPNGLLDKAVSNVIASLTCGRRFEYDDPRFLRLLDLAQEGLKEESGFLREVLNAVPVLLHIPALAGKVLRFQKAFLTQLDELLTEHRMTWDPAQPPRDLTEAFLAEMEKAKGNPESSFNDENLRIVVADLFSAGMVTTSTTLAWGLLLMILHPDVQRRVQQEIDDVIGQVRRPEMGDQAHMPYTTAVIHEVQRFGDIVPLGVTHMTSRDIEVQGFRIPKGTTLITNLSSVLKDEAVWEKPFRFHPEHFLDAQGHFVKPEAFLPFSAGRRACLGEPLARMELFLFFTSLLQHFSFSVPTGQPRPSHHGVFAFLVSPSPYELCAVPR

[13] = Aqueous solubility of the compound at pH 7.4 by pION Method; assay type: physicochemical; settings: buffer
CYP2C19 = CYP2C19 (Homo sapiens, UniProt P33261); assay: Inhibition of CYP2C19 in human microsomes preincubated at 10 uM for 5 mins before substrate addition measured after 10 mins by LC/MS/MS analysis; assay type: ADME
Cytochrome P450 1A2 = molecular target: T3, Cytochrome P450 1A2 (Homo sapiens, UniProt P05177); assay: Inhibition of CYP1A2 in human microsomes preincubated for 5 mins before substrate addition measured after 10 mins by LC/MS/MS analysis; assay type: ADME
T3 sequence (P05177 whole entry): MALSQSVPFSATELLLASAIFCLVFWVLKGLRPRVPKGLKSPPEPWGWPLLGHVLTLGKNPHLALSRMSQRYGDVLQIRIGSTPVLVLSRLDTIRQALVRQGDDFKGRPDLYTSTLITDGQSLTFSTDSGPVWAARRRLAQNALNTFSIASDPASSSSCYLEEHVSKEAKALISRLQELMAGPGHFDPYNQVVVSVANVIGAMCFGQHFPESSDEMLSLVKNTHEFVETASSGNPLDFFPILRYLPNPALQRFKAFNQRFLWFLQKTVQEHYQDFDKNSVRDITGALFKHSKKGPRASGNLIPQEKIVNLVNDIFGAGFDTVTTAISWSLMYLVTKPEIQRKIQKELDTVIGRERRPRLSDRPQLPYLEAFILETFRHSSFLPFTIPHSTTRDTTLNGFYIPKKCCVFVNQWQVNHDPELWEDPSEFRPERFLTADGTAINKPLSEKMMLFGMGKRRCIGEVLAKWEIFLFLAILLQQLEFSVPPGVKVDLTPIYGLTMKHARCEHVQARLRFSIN

Liver microsome [14] = assay: Intrinsic clearance in human liver microsomes assessed per mg protein at 100 uM by LC-MS/MS analysis; assay type: ADME
Plasma [15] = assay: Fraction unbound in mouse plasma at 10 uM after 5 hrs by LC-MS/MS analysis; assay type: ADME, cell-free
Plasma [16] = assay: Fraction unbound in rat plasma at 10 uM after 5 hrs by LC-MS/MS analysis; assay type: ADME, cell-free
Liver microsome [17] = assay: Half life in human liver microsomes at 100 uM by LC-MS/MS analysis; assay type: ADME
CYP2D6 = CYP2D6 (Homo sapiens, UniProt P10635); assay: Inhibition of CYP2D6 in human microsomes preincubated at 10 uM for 5 mins before substrate addition measured after 10 mins by LC/MS/MS analysis; assay type: ADME
Sequence of CYP2D6 (P10635 whole entry): as the sequence (P10635 whole entry) above

CYP1A2 = CYP1A2 (Homo sapiens, UniProt P05177); assay: Inhibition of CYP1A2 in human microsomes preincubated at 10 uM for 5 mins before substrate addition measured after 10 mins by LC/MS/MS analysis; assay type: ADME
Liver microsome [18] = assay: Half life in rat liver microsomes at 100 uM by LC-MS/MS analysis; assay type: ADME
Cytochrome P450 2C9 = Cytochrome P450 2C9 (Homo sapiens, UniProt P11712); assay: Inhibition of CYP2C9 in human microsomes preincubated for 5 mins before substrate addition measured after 10 mins by LC/MS/MS analysis; assay type: ADME
Sequence of Cytochrome P450 2C9 (P11712 whole entry): as the sequence (P11712 whole entry) above

Liver = assay: Half life in mouse liver microsomes at 100 uM by LC-MS/MS analysis; assay type: ADME
Cytochrome P450 2C19 = Cytochrome P450 2C19 (Homo sapiens, UniProt P33261); assay: Inhibition of CYP2C19 in human microsomes preincubated for 5 mins before substrate addition measured after 10 mins by LC/MS/MS analysis; assay type: ADME
Sequence of Cytochrome P450 2C19 (P33261 whole entry): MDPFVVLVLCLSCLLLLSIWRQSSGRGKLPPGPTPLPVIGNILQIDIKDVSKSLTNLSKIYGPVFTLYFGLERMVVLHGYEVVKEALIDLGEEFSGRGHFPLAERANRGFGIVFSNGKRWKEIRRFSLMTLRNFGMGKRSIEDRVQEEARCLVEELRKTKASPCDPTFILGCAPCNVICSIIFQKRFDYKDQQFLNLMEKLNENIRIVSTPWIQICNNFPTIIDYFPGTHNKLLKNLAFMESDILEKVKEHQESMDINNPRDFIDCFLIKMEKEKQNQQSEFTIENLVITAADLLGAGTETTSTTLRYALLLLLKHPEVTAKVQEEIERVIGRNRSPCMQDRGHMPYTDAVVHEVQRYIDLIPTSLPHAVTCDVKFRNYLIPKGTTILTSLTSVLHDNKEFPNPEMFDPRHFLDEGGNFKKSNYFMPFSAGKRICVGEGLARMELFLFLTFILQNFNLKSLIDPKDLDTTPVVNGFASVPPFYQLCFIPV

Plasma [19] = assay: Fraction unbound in human plasma at 10 uM after 5 hrs by LC-MS/MS analysis; assay type: ADME, cell-free
CYP3A4 = CYP3A4 (Homo sapiens, UniProt P08684); assay: Inhibition of CYP3A4 in human microsomes preincubated at 10 uM for 5 mins before substrate addition measured after 10 mins by LC/MS/MS analysis; assay type: ADME
Sequence of CYP3A4 (P08684 whole entry): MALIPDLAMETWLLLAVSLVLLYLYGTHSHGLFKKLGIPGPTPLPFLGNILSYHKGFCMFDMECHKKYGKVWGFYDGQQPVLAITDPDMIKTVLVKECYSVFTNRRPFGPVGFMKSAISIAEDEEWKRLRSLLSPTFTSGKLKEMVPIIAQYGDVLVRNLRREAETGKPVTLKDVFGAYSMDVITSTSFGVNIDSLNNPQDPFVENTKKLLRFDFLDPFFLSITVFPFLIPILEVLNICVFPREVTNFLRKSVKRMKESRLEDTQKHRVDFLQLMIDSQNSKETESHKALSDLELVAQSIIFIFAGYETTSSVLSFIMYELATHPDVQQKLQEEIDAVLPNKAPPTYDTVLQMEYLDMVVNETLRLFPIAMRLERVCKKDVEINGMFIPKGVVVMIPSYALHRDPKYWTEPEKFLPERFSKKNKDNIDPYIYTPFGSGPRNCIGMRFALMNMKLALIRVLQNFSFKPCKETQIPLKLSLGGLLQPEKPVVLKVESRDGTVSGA

Cytochrome P450 3A4 = Cytochrome P450 3A4 (Homo sapiens, UniProt P08684); assay: Inhibition of CYP3A4 in human microsomes preincubated for 5 mins before substrate addition measured after 10 mins by LC/MS/MS analysis; assay type: ADME
Sequence of Cytochrome P450 3A4 (P08684 whole entry): as above

[20] = Half life of the compound in simulated gastric fluid at pH 1.6; assay type: ADME; settings: simulated gi fluid
[21] = molecular target: Translocator protein (Homo sapiens) (UniProt P30536); assay: Binding affinity to TSPO (unknown origin) by PDSP screening
Sequence of Translocator protein (Homo sapiens) (P30536 whole entry): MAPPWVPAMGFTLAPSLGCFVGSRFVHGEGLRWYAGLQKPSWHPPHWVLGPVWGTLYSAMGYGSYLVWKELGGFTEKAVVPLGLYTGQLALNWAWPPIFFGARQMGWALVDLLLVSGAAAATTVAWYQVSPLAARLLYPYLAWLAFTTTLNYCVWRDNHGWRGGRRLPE

Homo sapiens = species on record: Homo sapiens; assay: Binding affinity to sigma2 receptor (unknown origin) by PDSP screening
[22] = molecular target: Sigma non-opioid intracellular receptor 1 (Homo sapiens) (UniProt Q99720); assay: Binding affinity to sigma1 receptor (unknown origin) by PDSP screening
Sequence of Sigma non-opioid intracellular receptor 1 (Homo sapiens) (Q99720 whole entry): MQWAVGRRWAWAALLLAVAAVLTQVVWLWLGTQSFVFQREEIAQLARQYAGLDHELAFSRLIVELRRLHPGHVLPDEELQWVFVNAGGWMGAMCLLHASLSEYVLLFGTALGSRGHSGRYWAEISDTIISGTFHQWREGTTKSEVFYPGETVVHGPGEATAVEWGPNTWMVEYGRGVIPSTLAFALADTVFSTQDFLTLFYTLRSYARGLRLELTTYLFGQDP

[23] = molecular target: T4, Adenosine receptor A3 (Mus musculus) (UniProt Q61618); assay: Agonist activity at mouse A3 adenosine receptor expressed in HEK293 cells assessed as inhibition of forskolin-stimulated cAMP production after 15 mins relative to control; assay type: functional, cell-based
T4 sequence (whole entry): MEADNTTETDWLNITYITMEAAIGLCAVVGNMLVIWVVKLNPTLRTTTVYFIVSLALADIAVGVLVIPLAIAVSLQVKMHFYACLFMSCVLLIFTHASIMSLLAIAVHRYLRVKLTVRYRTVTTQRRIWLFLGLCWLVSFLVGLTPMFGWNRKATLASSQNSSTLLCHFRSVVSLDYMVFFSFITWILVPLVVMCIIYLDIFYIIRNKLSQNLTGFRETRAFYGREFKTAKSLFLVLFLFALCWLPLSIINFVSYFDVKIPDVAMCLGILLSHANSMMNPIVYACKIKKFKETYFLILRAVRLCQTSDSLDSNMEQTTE
Outline: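 2 × 10^5 cells/tube, coincubated with forskolin 10 μM plus ligand for 15 min at 37 °C with shaking. Stopped with HCl. cAMP in supernatant measured by competitive binding.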

SMILES: CNC(=O)[C@@]12C[C@@H]1[C@@H](n1cnc3c(NC)nc(C#Cc4ccc(F)c(F)c4)nc31)[C@H](O)[C@@H]2O
- Emax at 3 µmol/kg (Mus musculus [1]): 99%
- Time (Mus musculus [2]): 1 h
- Activity (Mus musculus [3]): 28.7%
- IC50 [4]: 27 µM
- Ki (Adenosine receptor A3): 0.086 µM
- Ratio IC50 (CHO [5]): > 10000
- Ratio Ki (CHO [6]): > 30

SMILES: CNC(=O)[C@@]12C[C@@H]1[C@@H](n1cnc3c(NC)nc(C#Cc4ccco4)nc31)[C@H](O)[C@@H]2O
- inhibition [7]: 59%
- Emax at 3 µmol/kg (Mus musculus [1]): 100%
- Time (Mus musculus [2]): 1 h
- Activity (Mus musculus [3]): 27.6%
- inhibition at 10 µM (hERG (KCNH2)): 21%
- permeability [8]: permeable
- inhibition [9]: 17%
- inhibition [10]: 18%
- inhibition [11]: 30%

SMILES: CNC(=O)[C@@]12C[C@@H]1[C@@H](n1cnc3c(NC)nc(C#Cc4ccc(Br)s4)nc31)[C@H](O)[C@@H]2O
- t1/2 [12]: > 8 h
- inhibition at 10 min, 10 µM (CYP2C9): 24.2%
- Emax at 3 µmol/kg (Mus musculus [1]): 100%
- IC50 (Cytochrome P450 2D6): 7.4 µM
- solubility [13]: 15.6 µg/mL (≈ 31 µM)
- inhibition at 10 min, 10 µM (CYP2C19): 34%
- IC50 (Cytochrome P450 1A2): > 7 µM
- Time (Mus musculus [2]): 1 h
- CLH (Liver microsome [14]): 3.38 µL/min
- Fu (Plasma [15]): 2.75%
- Fu (Plasma [16]): 4.04%
- Activity (Mus musculus [3]): 48.7%
- t1/2 (Liver microsome [17]): 3.42 h
- inhibition at 10 min, 10 µM (CYP2D6): 57.5%
- inhibition at 10 min, 10 µM (CYP1A2): 15%
- t1/2 (Liver microsome [18]): 1.52 h
- IC50 (Cytochrome P450 2C9): > 7 µM
- t1/2 (Liver): 1.6 h
- inhibition [9]: 10%
- inhibition [10]: 19%
- IC50 (Cytochrome P450 2C19): > 7 µM
- inhibition [11]: 18%
- Fu (Plasma [19]): 2.67%
- inhibition at 10 min, 10 µM (CYP3A4): 3.1%
- IC50 (Cytochrome P450 3A4): > 7 µM
- t1/2 [20]: > 8 h

SMILES: CNC(=O)[C@@]12C[C@@H]1[C@@H](n1cnc3c(NC)nc(C#Cc4ccc(Cl)s4)nc31)[C@H](O)[C@@H]2O
- inhibition [7]: 38%
- Activity [21]: Active
- Emax at 3 µmol/kg (Mus musculus [1]): 93.3%
- IC50 (Cytochrome P450 2D6): > 10 µM
- Activity (Homo sapiens): Active
- IC50 (Cytochrome P450 1A2): > 10 µM
- Time (Mus musculus [2]): 0.5 h
- CLH (Liver microsome [14]): 3.69 µL/min
- Activity [22]: Active
- Activity (Mus musculus [3]): 82.8%
- IC50 [4]: 12.9 µM
- permeability [8]: permeable
- IC50 (Cytochrome P450 2C9): > 10 µM
- Imax [23]: 35%
- inhibition [9]: 7%
- inhibition [10]: 24%
- IC50 (Cytochrome P450 2C19): > 10 µM
- inhibition [11]: 6%
- IC50 (Cytochrome P450 3A4): > 10 µM
